Screens as filed in PubChem BioAssay.
Yeast tox: Inhibitors of S. cerevisiae growth, toxicity. 30,000 compounds, 0.3% hits. AID 685. S. cerevisiae wild-type growth, A595 turbidity, 16 h. growth inhibition, % at 25 µM (by protocol);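 active = mutant and wild-type yeast strains alike exhibit over 30% growth inhibition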
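system = S. cerevisiae wild-type or eIF2Bepsilon-R284H mutant strain | buffer or medium = YPD medium | dosing = one dose, 25 µM compound, 0.2% DMSO | schedule = 16 h at 30 °C | measured by = A595 turbidity | evaluation = growth inhibition (%) versus cell controls and blanks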
eIF2B yeast act: eIF2B (yeast) activity modulation; S. cerevisiae eIF2B-epsilon R284H, GCN4-lacZ luminescence; inhibition, % at 25 µM (by protocol); 27,000 compounds, 0.91% hits; AID 688;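 active = mutant luminescence inhibited past about 50% while wild type luminescence and mutant growth stay under set limits, limit read from the data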
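material = yeast eIF2B-epsilon R284H mutant carrying GCN4–beta-galactosidase fusion | schedule = 16 h growth with compound at 30 °C, 90 min Beta-Glo step | measured by = luminescence and A595 | compound dosing = one concentration, 25 µM, 0.25% DMSO | read-out basis = % inhibition of reporter signal and growth versus controls | buffer or medium = YPD medium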
Large screens that a line does not name were inactive. This is a sample that favours compounds with a hit; in the whole collection about 1.1% have one here.

COc1ccc(C(=O)COC(=O)CN2C(=O)NC(C)(C)C2=O)cc1OC	eIF2B yeast act 60.0
CCOC(=O)N1CCN(c2nc(N(c3ccccc3)c3ccccc3)nc(-n3ccnc3)n2)CC1	Yeast tox 47.9
CC(C)[C@H](NC(=O)OC(C)(C)C)C(=O)N/N=C/c1cccc2nccnc12	none
COc1ccc2[nH]c(=O)c(CN(Cc3nnnn3Cc3ccccc3)CC3CCCO3)cc2c1 (stereo not drawn)	none
c1ccc(-c2nc(CSc3n[nH]c(-c4cccs4)n3)cs2)cc1	none (no result: eIF2B yeast act)
CC(C)c1ccc(C(=O)CSc2n[nH]c(-c3ccncc3)n2)cc1	none (no result: eIF2B yeast act)
CN(C)CCn1c(=O)n(Cc2ccco2)c(=O)c2c3c(sc21)CCCCC3	none (no result: eIF2B yeast act)
COCC(=O)NC(c1ccccc1)c1ccccc1	eIF2B yeast act 62
Cc1cc(C)n(CCn2nc(C)cc2C)n1	none
CCOc1ccc(N2C(=O)CC(n3nc(C)cc3C)C2=O)cc1 (stereo not drawn)	none
CCC(C)Sc1nc2ccccc2n1CC(=O)O (stereo not drawn)	none
CCC(=O)Nc1cccc(NC(=O)CSc2nnc(-c3ccc(NS(C)(=O)=O)cc3)n2CC)c1	none
COC(=O)CSc1nnc2n(-c3ccc(OC)cc3)c(=O)c3c4c(sc3n12)CCCCC4	eIF2B yeast act 73.8
Oc1c(CN2CCOCC2)cc(-c2ccccc2)cc1CN1CCOCC1	none
CCOC(=O)CCNC(C(=O)OCC)c1ccccc1 (stereo not drawn)	none
COc1ccc(C2c3c(ncn(CCN4CCOCC4)c3=N)Oc3ccc4ccccc4c32)cc1 (stereo not drawn)	none
Cc1cc(C(=O)OCC(=O)NCCc2ccccc2)c(C)o1	none
O=C1c2cccc3cccc(c23)C(=O)N1c1ccncc1	Yeast tox 44.3
COc1ccc(OC)c(NC(=O)CNC(=O)Cn2cnc3ccccc3c2=O)c1	eIF2B yeast act 65
CC(C)=CC(=O)Nc1ccc2c(c1)OCO2	eIF2B yeast act 54.2
O=C(CSc1nc(-c2ccco2)cc(C(F)(F)F)n1)Nc1ccccc1C(F)(F)F	eIF2B yeast act 52
CCn1c(Sc2nc(C)nc3scc(-c4cccs4)c23)n[nH]c1=O	Yeast tox 46
COc1ccc(S(=O)(=O)CCC(=O)N2CC(=O)N(CCc3ccccc3)C(=O)C2)cc1	none
Cc1ccc2c(c1)N(CC(=O)NCc1cccnc1)C(=O)CO2	eIF2B yeast act 58.7
COc1ccc(OC)c(C2=Nn3c(nnc3-c3cccc(OC(C)C)c3)SC2)c1	eIF2B yeast act 59.9
Cc1ccc(CN(CC2CCCO2)C(=O)CN2C(=O)C(C(C)C)Oc3ccccc32)o1 (stereo not drawn)	eIF2B yeast act 58.9
CCn1nc(C)c(NS(=O)(=O)c2ccccc2)c1C	none
COC(=O)C(CC(=O)c1ccc(Br)cc1)n1ccnc1 (stereo not drawn)	Yeast tox 33.5
COc1ccc(CN2CN=C(Nc3nc4ccccc4s3)NC2)cc1	none
CNC(=O)CN(c1ccc(F)cc1)S(=O)(=O)c1cc(C)ccc1OC	none (no result: eIF2B yeast act)
Cc1cccc(N2C(=O)CC(Sc3nnc(C)s3)C2=O)c1 (stereo not drawn)	none (no result: Yeast tox)
Cc1nn2c(C)c(C(=O)Nc3ccccc3)cnc2c1C#N	Yeast tox inconclusive
c1ccc2oc(CCc3nc4ccccc4o3)nc2c1	none
Cc1ccc(Nc2cc(C)nn2-c2nc(C)cc(=O)[nH]2)cc1	Yeast tox 78
Cc1ccc(-n2c(N)c(C(N)=O)sc2=S)c(C)c1	none
Cc1nnc(NC(=O)Cn2cnc3c2c(=O)n(C)c(=O)n3C)s1	none
COc1cccc(-c2nc(NCc3ccco3)c3ccccc3n2)c1O	none
CCOc1ccc(S(=O)(=O)N2CCN(C(=O)c3sccc3C)CC2)cc1	none
O=C(Nc1ccccc1F)c1cc2nc(C(F)F)cc(C(F)F)n2n1	none
COc1cc(C(=S)N2CCCC2)cc(OC)c1O	eIF2B yeast act 56.8
CC1(C)Cc2c(sc3c2c(=N)n(Cc2ccco2)c(=O)n3Cc2ccc(F)cc2)CO1	eIF2B yeast act 56.6
CCc1nc2scc(-c3cccs3)c2c(=O)o1	none
Cc1ccc(-c2noc(CN(C(=O)Cc3ccccc3)C(C)C)n2)cc1	none (no result: eIF2B yeast act)
CCCCCOc1ccc(CSc2ncn[nH]2)cc1	none
COCC(=O)Nc1ccccc1NC(C)=O	none
CCOc1ccc(NC(=O)Nc2cc(C)ccc2F)cc1	none (no result: eIF2B yeast act)
S=C1COC(c2ccccc2)N1c1ccccc1 (stereo not drawn)	none
CCOc1ccc(NC(=O)CC2CC(C)(C)OC2=O)cc1 (stereo not drawn)	none
Cc1ccc(/C=N/N2CCN(Cc3ccc(Cl)cc3)CC2)o1	none
CC1=NN(C(=O)Cc2ccc([N+](=O)[O-])cc2)C(O)(c2ccccc2)C1 (stereo not drawn)	none (no result: eIF2B yeast act)
CC1(C)CC(=O)C(Sc2nnc(-c3ccc(NS(C)(=O)=O)cc3)n2Cc2ccco2)C(=O)C1	none
COc1ccc(-c2nnc(SC(C)C(=O)Nc3c(C)n(C)n(-c4ccccc4)c3=O)o2)cc1 (stereo not drawn)	none
CCCCCn1c(SCC(=O)OCC)nc2cc(C(=O)NCc3ccco3)ccc2c1=O	eIF2B yeast act 56
Cc1ccccc1-n1nc2c(c1NC(=O)c1c(-c3ccccc3Cl)noc1C)CSC2	none
CCC(=O)Nc1c2c(nn1-c1ccc(C)cc1C)CSC2	eIF2B yeast act 52
